Measurements from ChEMBL document CHEMBL3244258, “Derivatives of tetrahydro-1,4-benzodiazepines as potential antihypertensive agents” (1977).

How the values were obtained:
Rattus norvegicus [1] = experiment: Antihypertensive activity in left kidney ligation and contralateral nephrectomy-induced hypertensive Sprague-Dawley rat model assessed as change in systolic blood pressure at 75 mg/kg, po administered via stomach tube; format: functional, Artery
Method in brief: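 Conscious female rats made hypertensive by figure-8 ligature of left kidney, contralateral nephrectomy 1 week later. Dosed orally by stomach tube. Systolic pressure measured at the tail with occluding and sensing cuffs and a pressure transducer, before dosing and 1.5 and 4 h after. Values are group means of 4 or 8 rats.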

Rattus norvegicus [2] = experiment: Antihypertensive activity in pithed rat assessed as change in sympathetic outflow activation-induced systemic pressor response at 20 mg/kg, iv at 10 Hz frequency; format: functional
Method in brief: (§1)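 Pithed-rat preparation under ether anesthesia with artificial respiration, pretreated with atropine 1 mg/kg and d-tubocurarine chloride 1 mg/kg. Sympathetic outflow activated electrically at 2.5, 5 or 10 Hz. Carotid pressure responses taken before and after one or more test doses given via jugular vein. Reported as percent change in pressor response.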

Rattus norvegicus [3] = experiment: Antihypertensive activity in pithed rat assessed as change in sympathetic outflow activation-induced systemic pressor response at 20 mg/kg, iv at 5 Hz frequency; format: functional; method in brief: as §1
Rattus norvegicus [4] = experiment: Antihypertensive activity in pithed rat assessed as change in phenylephrine-induced systemic pressor response at 10 mg/kg, iv in presence of 2 mg/kg phenylephrine; format: functional
Method in brief: (§2)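 Ether-anesthetized, artificially respired rats pretreated with atropine 1 mg/kg and d-tubocurarine chloride 1 mg/kg. Carotid arterial pressure recorded; drugs given into the jugular vein. Pressor responses to iv phenylephrine measured before and after one or more iv doses of test compound. Reported as percent change in response.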

Rattus norvegicus [5] = experiment: Antihypertensive activity in pithed rat assessed as change in sympathetic outflow activation-induced systemic pressor response at 20 mg/kg, iv at 2.5 Hz frequency; format: functional; method in brief: as §1
Rattus norvegicus [6] = experiment: Antihypertensive activity in pithed rat assessed as change in phenylephrine-induced systemic pressor response at 10 mg/kg, iv in presence of 4 mg/kg phenylephrine; format: functional; method in brief: as §2
Rattus norvegicus [7] = experiment: Antihypertensive activity in pithed rat assessed as change in sympathetic outflow activation-induced systemic pressor response at 10 mg/kg, iv at 2.5 Hz frequency; format: functional; method in brief: as §1
Rattus norvegicus [8] = experiment: Antihypertensive activity in pithed rat assessed as change in phenylephrine-induced systemic pressor response at 20 mg/kg, iv in presence of 4 mg/kg phenylephrine; format: functional; method in brief: as §2
Rattus norvegicus [9] = experiment: Antihypertensive activity in pithed rat assessed as change in phenylephrine-induced systemic pressor response at 20 mg/kg, iv in presence of 2 mg/kg phenylephrine; format: functional; method in brief: as §2
Rattus norvegicus [10] = experiment: Antihypertensive activity in pithed rat assessed as change in sympathetic outflow activation-induced systemic pressor response at 10 mg/kg, iv at 10 Hz frequency; format: functional; method in brief: as §1
Rattus norvegicus [11] = experiment: Antihypertensive activity in pithed rat assessed as change in sympathetic outflow activation-induced systemic pressor response at 10 mg/kg, iv at 5 Hz frequency; format: functional; method in brief: as §1
Rattus norvegicus [12] = experiment: Antihypertensive activity in pithed rat assessed as change in phenylephrine-induced systemic pressor response at 30 mg/kg, iv in presence of 2 mg/kg phenylephrine; format: functional; method in brief: as §2
Rattus norvegicus [13] = experiment: Antihypertensive activity in pithed rat assessed as change in sympathetic outflow activation-induced systemic pressor response at 30 mg/kg, iv at 10 Hz frequency; format: functional; method in brief: as §1
Rattus norvegicus [14] = experiment: Antihypertensive activity in pithed rat assessed as change in phenylephrine-induced systemic pressor response at 30 mg/kg, iv in presence of 4 mg/kg phenylephrine; format: functional; method in brief: as §2
Rattus norvegicus [15] = experiment: Antihypertensive activity in pithed rat assessed as change in sympathetic outflow activation-induced systemic pressor response at 30 mg/kg, iv at 5 Hz frequency; format: functional; method in brief: as §1
Rattus norvegicus [16] = experiment: Antihypertensive activity in pithed rat assessed as change in sympathetic outflow activation-induced systemic pressor response at 30 mg/kg, iv at 2.5 Hz frequency; format: functional; method in brief: as §1
Rattus norvegicus [17] = experiment: Antihypertensive activity in pithed rat assessed as change in sympathetic outflow activation-induced systemic pressor response at 15 mg/kg, iv at 2.5 Hz frequency; format: functional; method in brief: as §1
Rattus norvegicus [18] = experiment: Antihypertensive activity in pithed rat assessed as change in phenylephrine-induced systemic pressor response at 5 mg/kg, iv in presence of 2 mg/kg phenylephrine; format: functional; method in brief: as §2
Rattus norvegicus [19] = experiment: Antihypertensive activity in pithed rat assessed as change in phenylephrine-induced systemic pressor response at 15 mg/kg, iv in presence of 4 mg/kg phenylephrine; format: functional; method in brief: as §2
Rattus norvegicus [20] = experiment: Antihypertensive activity in pithed rat assessed as change in sympathetic outflow activation-induced systemic pressor response at 15 mg/kg, iv at 10 Hz frequency; format: functional; method in brief: as §1
Rattus norvegicus [21] = experiment: Antihypertensive activity in pithed rat assessed as change in phenylephrine-induced systemic pressor response at 15 mg/kg, iv in presence of 2 mg/kg phenylephrine; format: functional; method in brief: as §2
Rattus norvegicus [22] = experiment: Antihypertensive activity in pithed rat assessed as change in phenylephrine-induced systemic pressor response at 5 mg/kg, iv in presence of 4 mg/kg phenylephrine; format: functional; method in brief: as §2
Rattus norvegicus [23] = experiment: Antihypertensive activity in pithed rat assessed as change in sympathetic outflow activation-induced systemic pressor response at 5 mg/kg, iv at 5 Hz frequency; format: functional; method in brief: as §1
Rattus norvegicus [24] = experiment: Antihypertensive activity in pithed rat assessed as change in sympathetic outflow activation-induced systemic pressor response at 5 mg/kg, iv at 10 Hz frequency; format: functional; method in brief: as §1
Rattus norvegicus [25] = experiment: Antihypertensive activity in pithed rat assessed as change in sympathetic outflow activation-induced systemic pressor response at 15 mg/kg, iv at 5 Hz frequency; format: functional; method in brief: as §1
Rattus norvegicus [26] = experiment: Antihypertensive activity in pithed rat assessed as change in sympathetic outflow activation-induced systemic pressor response at 5 mg/kg, iv at 2.5 Hz frequency; format: functional; method in brief: as §1
Rattus norvegicus [27] = experiment: Antihypertensive activity in pithed rat assessed as change in sympathetic outflow activation-induced systemic pressor response at 40 mg/kg, iv at 10 Hz frequency; format: functional; method in brief: as §1
Rattus norvegicus [28] = experiment: Antihypertensive activity in pithed rat assessed as change in phenylephrine-induced systemic pressor response at 40 mg/kg, iv in presence of 2 mg/kg phenylephrine; format: functional; method in brief: as §2
Rattus norvegicus [29] = experiment: Antihypertensive activity in pithed rat assessed as change in sympathetic outflow activation-induced systemic pressor response at 40 mg/kg, iv at 5 Hz frequency; format: functional; method in brief: as §1
Rattus norvegicus [30] = experiment: Antihypertensive activity in pithed rat assessed as change in phenylephrine-induced systemic pressor response at 40 mg/kg, iv in presence of 4 mg/kg phenylephrine; format: functional; method in brief: as §2
Rattus norvegicus [31] = experiment: Antihypertensive activity in pithed rat assessed as change in sympathetic outflow activation-induced systemic pressor response at 40 mg/kg, iv at 2.5 Hz frequency; format: functional; method in brief: as §1
Rattus norvegicus [32] = experiment: Antihypertensive activity in pithed rat assessed as change in sympathetic outflow activation-induced systemic pressor response at 1 mg/kg, iv at 2.5 Hz frequency; format: functional; method in brief: as §1
Rattus norvegicus [33] = experiment: Antihypertensive activity in pithed rat assessed as change in phenylephrine-induced systemic pressor response at 1 mg/kg, iv in presence of 4 mg/kg phenylephrine; format: functional; method in brief: as §2
Rattus norvegicus [34] = experiment: Antihypertensive activity in pithed rat assessed as change in sympathetic outflow activation-induced systemic pressor response at 1 mg/kg, iv at 10 Hz frequency; format: functional; method in brief: as §1
Rattus norvegicus [35] = experiment: Antihypertensive activity in pithed rat assessed as change in sympathetic outflow activation-induced systemic pressor response at 1 mg/kg, iv at 5 Hz frequency; format: functional; method in brief: as §1
Rattus norvegicus [36] = experiment: Antihypertensive activity in pithed rat assessed as change in phenylephrine-induced systemic pressor response at 1 mg/kg, iv in presence of 2 mg/kg phenylephrine; format: functional; method in brief: as §2

N=C(N)N1CCNc2ccc(Cl)cc2C1.O=[N+]([O-])O
Activity (Rattus norvegicus [1]): -34 mmHg

CN1CCN(C(=N)N)Cc2ccccc21.O=[N+]([O-])O
Activity (Rattus norvegicus [2]): -82%
Activity (Rattus norvegicus [3]): -83%
Activity (Rattus norvegicus [4]): -14%
Activity (Rattus norvegicus [1]): -60 mmHg
Activity (Rattus norvegicus [5]): -83%
Activity (Rattus norvegicus [6]): -5%
Activity (Rattus norvegicus [7]): -73%
Activity (Rattus norvegicus [8]): -20%
Activity (Rattus norvegicus [9]): -26%
Activity (Rattus norvegicus [10]): -57%
Activity (Rattus norvegicus [11]): -67%

N=C(N)N1CCN2CCc3cccc(c32)C1.O=[N+]([O-])O
Activity (Rattus norvegicus [1]): -12 mmHg

N=C(N)N1CCn2c3c(c4cccc(c42)C1)CCCC3.O=[N+]([O-])O
Activity (Rattus norvegicus [1]): -8 mmHg

C[N+]1(C)CCNc2ccccc2C1.[I-]
Activity (Rattus norvegicus [12]): 44%
Activity (Rattus norvegicus [4]): 23%
Activity (Rattus norvegicus [1]): -46 mmHg
Activity (Rattus norvegicus [13]): -35%
Activity (Rattus norvegicus [14]): 74%
Activity (Rattus norvegicus [15]): -34%
Activity (Rattus norvegicus [6]): 39%
Activity (Rattus norvegicus [7]): 10%
Activity (Rattus norvegicus [10]): 1%
Activity (Rattus norvegicus [11]): 9%
Activity (Rattus norvegicus [16]): -38%

CN1CC[N+](C)(C)Cc2ccccc21.[I-]
Activity (Rattus norvegicus [1]): -51 mmHg

CC1CNc2ccccc2C[N+]1(C)C.[I-] (centres undefined)
Activity (Rattus norvegicus [1]): -4 mmHg

CCN1CC[N+](C)(CC)Cc2ccccc21.[I-] (centres undefined)
Activity (Rattus norvegicus [1]): -21 mmHg

C[N+]1(C)CCNc2ccc(Cl)cc2C1.[I-]
Activity (Rattus norvegicus [1]): -4 mmHg

COc1cc2c(cc1OC)NCC[N+](C)(C)C2.[I-]
Activity (Rattus norvegicus [1]): 2 mmHg

C[N+]1(C)CCN2CCc3cccc(c32)C1.[I-]
Activity (Rattus norvegicus [1]): -48 mmHg
Activity (Rattus norvegicus [17]): -93%
Activity (Rattus norvegicus [18]): 68%
Activity (Rattus norvegicus [19]): 12%
Activity (Rattus norvegicus [20]): -91%
Activity (Rattus norvegicus [21]): 87%
Activity (Rattus norvegicus [22]): 18%
Activity (Rattus norvegicus [23]): -40%
Activity (Rattus norvegicus [24]): -47%
Activity (Rattus norvegicus [25]): -87%
Activity (Rattus norvegicus [26]): -42%

C[N+]1(C)CCn2c3c(c4cccc(c42)C1)CCCC3.[I-]
Activity (Rattus norvegicus [1]): 3 mmHg

N/C(CN1CCNc2ccccc2C1)=N\O
Activity (Rattus norvegicus [1]): -12 mmHg

N=C(N)N1CCNc2ccccc2C1.O=[N+]([O-])O
Activity (Rattus norvegicus [2]): -58%
Activity (Rattus norvegicus [3]): -50%
Activity (Rattus norvegicus [27]): -86%
Activity (Rattus norvegicus [28]): 3%
Activity (Rattus norvegicus [1]): -55 mmHg
Activity (Rattus norvegicus [5]): -39%
Activity (Rattus norvegicus [29]): -100%
Activity (Rattus norvegicus [30]): 10%
Activity (Rattus norvegicus [31]): -82%
Activity (Rattus norvegicus [8]): 5%
Activity (Rattus norvegicus [9]): 8%

N=C(N)NCCN1CCCCCCC1 [GUANETHIDINE]
Activity (Rattus norvegicus [32]): -85%
Activity (Rattus norvegicus [33]): 57%
Activity (Rattus norvegicus [34]): -65%
Activity (Rattus norvegicus [18]): 160%
Activity (Rattus norvegicus [35]): -72%
Activity (Rattus norvegicus [22]): 105%
Activity (Rattus norvegicus [23]): -100%
Activity (Rattus norvegicus [24]): -94%
Activity (Rattus norvegicus [26]): -100%
Activity (Rattus norvegicus [36]): 64%
